Measurements reported in PMC5167242 (Neoplasia (New York, N.Y.), 2016).
Where “and” joins values, the source holds several entries; their conditions need not be identical. Identical values can stand only once.

What was measured:
[1] = system: tumor type cell lines with wt FGFR1 and wt FGFR2; assay: cell viability assay; format: cell-based; settings: Homo sapiens, 72 h
Summary of the method: (§1)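 Cell lines were grown in RPMI with 1% glutamine and 10% FBS. Cells were exposed to test compound (0.01–50 μM; 10 mM DMSO stock) 48 h after seeding. MTS was added 72 h after treatment and read at 490 nm after 2 h incubation. IC50 was calculated by software and reported as arithmetic mean + SEM.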

[2] = target: VEGFR1-3 tyrosine kinases; settings: biochemical assays; cited from earlier work
DMS114 cells [3] = assay: cell viability assay; format: cell-based; settings: Homo sapiens, DMS-114
Summary of the method: as §1

[4] = system: DMS114 (SCLC) FGFR1 amplified xenograft; assay: DMS114 xenograft tumor growth; format: in vivo, mice
Summary of the method: (§2)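 Female NCr-nu/nu mice (6 weeks old, specific pathogen free) received subcutaneous flank tumor fragments. Tumors were measured by caliper twice weekly, with volume = (length × width²)/2. Best %T/C = (median treated volume / median control volume) × 100.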

FGFR1-3 tyrosine kinases = settings: biochemical assays; cited from earlier work
[5] = after 21 days of treatment, just before the daily oral dose of 10 mg, cited from earlier work
[6] = system: breast cancer patients with FGF-aberrant (FGFR1 and/or FGF3/4/19 gene amplified) tumors; settings: among 12 breast cancer patients with FGF-aberrant tumors; cited from earlier work
[7] = target: PDGFRα/β tyrosine kinases; settings: biochemical assays; cited from earlier work
[8] = pharmacokinetics after 12 daily oral doses in lung xenograft bearing mice; format: in vivo; settings: for tumor/plasma ratio: lung xenografts
[9] = system: MNK45 gastric carcinoma FGFR2 wt xenograft; assay: MNK45 xenograft tumor growth; format: in vivo, mice
Summary of the method: as §2

[10] = system: H1581 (NSCLC) FGFR1 amplified xenograft; assay: H1581 xenograft tumor growth; format: in vivo, mice; settings: for Best T/C%: day 27 after implant
Summary of the method: as §2

[11] = system: SNU16 gastric carcinoma FGFR2 amplified xenograft; assay: SNU16 xenograft tumor growth; format: in vivo, mice; settings: day 30 after implant
Summary of the method: as §2

[12] = system: MFE296 endometrial carcinoma FGFR2 mutated xenograft; assay: MFE296 xenograft tumor growth; format: in vivo, mice
Summary of the method: as §2

H1299 cells [13] = assay: cell viability assay; format: cell-based; settings: Homo sapiens, NCI-H1299
Summary of the method: as §1

H1299 cells [14] = assay: cell cycle perturbation, flow cytometry of DNA content, H1299; format: cell-based, human; settings: H1299, 10 μM (IC50); 4, 24, 48 and 72 hours
[15] = system: HEC1A endometrial carcinoma FGFR2 wt xenograft; assay: HEC1A xenograft tumor growth; format: in vivo, mice; settings: for Best T/C%: HEC1A
Summary of the method: as §2

[16] = system: FGFR1 amplified and FGFR2 amplified or mutated cancer cell lines; assay: cell viability assay; format: cell-based, human
Summary of the method: as §1

[17] = system: H1299 (NSCLC) FGFR1 wt xenograft; assay: H1299 xenograft tumor growth; format: in vivo, mice; settings: for Best T/C%: day 38 after implant
Summary of the method: as §2

DMS114 cells [18] = assay: TUNEL apoptosis assay, DMS114; format: cell-based, human; settings: DMS114, 1 μM (IC50); 4, 24, 48 and 72 hours
H1299 cells [19] = assay: TUNEL apoptosis assay, H1299; format: cell-based, human; settings: H1299, 10 μM (IC50); 4, 24, 48 and 72 hours
DMS114 cells [20] = assay: cell cycle perturbation, flow cytometry of DNA content, DMS114; format: cell-based, human; settings: DMS114, 1 μM (IC50); starting at 24 hours and persisting up to 48 hours
[21] = NCr-nu/nu, mouse, tumor and plasma, po

CNC(=O)c1cccc2cc(Oc3ccnc4cc(OCC5(N)CC5)c(OC)cc34)ccc12 [lucitanib]
IC50 [1]: 3 to 23 µM | Kd [2]: < 0.1 µM | IC50 (DMS114 cells [3]): 1 µM | Best T/C% ([4]; DMS114, 2.5 mg/kg orally daily for 30 days, day 44 after implant): 45 (44) % | Best T/C% ([4]; DMS114, 5 mg/kg orally daily for 30 days, day 46 after implant): 20% and 20 (46) % | Best T/C% ([4]; DMS114, 10 mg/kg orally daily for 30 days, day 44 after implant): 16 (44) % | Best T/C% ([4]; DMS114, 20 mg/kg orally daily for 30 days, day 44 after implant): 12 (44) % | tumor regressions ([4]; DMS114 lung xenograft, any dose schedule, best effect tumor stabilization): No tumor regressions | Kd (FGFR1-3 tyrosine kinases): < 0.1 µM | tumor drug concentration relative to concomitant plasma drug concentration [5]: 25 fold | tumor drug concentration ([5]; breast cancer biopsy from a person): 11 µM | confirmed objective RECIST responses [6]: 4 | unconfirmed objective RECIST responses [6]: 2 | Kd [7]: < 0.1 µM | tumor/plasma ratio ([8]; 4 hours after the last of 12 daily oral doses): 2.5 | tumor/plasma ratio ([8]; 24 hours after the last of 12 daily oral doses): 24.8 | tumor drug concentration at 4 hours relative to in vitro IC50 ([8]; FGFR1 amplified H1581 and DMS114 tumors, higher than IC50 values): 3 to 26 fold | Kp at 4 h [8, 21]: 2.5 ± 0.7 | Kp at 24 h [8, 21]: 24.8 ± 7.4 | Best T/C% ([9]; MNK45, 2.5 mg/kg orally daily for 30 days, day 28 after implant): 22 (28) % | Best T/C% ([9]; MNK45, 5 mg/kg orally daily for 30 days, day 28 after implant): 12 (28) % | Best T/C% ([9]; MNK45, 10 mg/kg orally daily for 30 days, day 32 after implant): 10 (32) % | Best T/C% ([9]; MNK45, 20 mg/kg orally daily for 30 days, day 32 after implant): 7 (32) % | tumor regressions ([9]; MNK45 wt FGFR2, 20 mg/kg (data not shown)): 3 out of 10 mice | Best T/C% ([10]; H1581, 2.5 mg/kg orally daily for 30 days): 46 (27) % | Best T/C% ([10]; H1581, 5 mg/kg orally daily for 30 days): 24% and 24 (27) % | Best T/C% ([10]; H1581, 10 mg/kg orally daily for 30 days): 21 (27) % | Best T/C% ([10]; H1581, 20 mg/kg orally daily for 30 days): 16 (27) % | tumor regressions ([10]; H1581 lung xenograft, any dose schedule, best effect tumor stabilization): No tumor regressions | Best T/C% ([11]; SNU16, 2.5 mg/kg orally daily for 30 days): 40 (30) % | Best T/C% ([11]; SNU16, 5 mg/kg orally daily for 30 days): 32 (30) % | Best T/C% ([11]; SNU16, 10 mg/kg orally daily for 30 days): 16 (30) % | Best T/C% ([11]; SNU16, 20 mg/kg orally daily for 30 days): 14 (30) % | Best T/C% ([12]; MFE296, 2.5 mg/kg orally daily for 30 days, day 28 after implant): 36 (28) % | Best T/C% ([12]; MFE296, 5 mg/kg orally daily for 30 days, day 25 after implant): 34 (25) % | Best T/C% ([12]; MFE296, 10 mg/kg orally daily for 30 days, day 30 after implant): 22 (30) % | Best T/C% ([12]; MFE296, 20 mg/kg orally daily for 30 days, day 25 after implant): 17 (25) % | IC50 (H1299 cells [13]): 10 µM | perturbation of the cell cycle (H1299 cells [14]): late S-G2/M blockade | tumor regressions ([15]; HEC1A wt FGFR2, 20 mg/kg (data not shown)): 2 out of 10 mice | Best T/C% ([15]; 2.5 mg/kg orally daily for 30 days, day 45 after implant): 29 (45) % | Best T/C% ([15]; 5 mg/kg orally daily for 30 days, day 47 after implant): 17 (47) % | Best T/C% ([15]; 10 mg/kg orally daily for 30 days, day 45 after implant): 12 (45) % | Best T/C% ([15]; 20 mg/kg orally daily for 30 days, day 49 after implant): 10 (49) % | IC50 lower in FGFR2 amplified or mutated cell lines than in FGFR2 wt cells ([16]; FGFR2 amplified or mutated cell lines vs FGFR2 wt cells): 10 fold | IC50 ([16]; Homo sapiens, 72 h): 0.045 to 3.16 µM | Best T/C% ([17]; H1299, 2.5 mg/kg orally daily for 30 days): 55 (38) % | Best T/C% ([17]; H1299, 5 mg/kg orally daily for 30 days): 41% and 41 (38) % | Best T/C% ([17]; H1299, 10 mg/kg orally daily for 30 days): 28 (38) % | Best T/C% ([17]; H1299, 20 mg/kg orally daily for 30 days): 24 (38) % | tumor regressions ([17]; H1299 lung xenograft, any dose schedule, best effect tumor stabilization): No tumor regressions | apoptosis by TUNEL assay (DMS114 cells [18]): no apoptosis was detected | apoptosis by TUNEL assay (H1299 cells [19]): no apoptosis was detected | perturbation of the cell cycle (DMS114 cells [20]): G1 block
